Data: ChEMBL document CHEMBL1146530, “Antihyperglycemic effect of puerarin in streptozotocin-induced diabetic rats” (2003)
Calls of active or inactive are those of the source. The rule behind the calls is not given here.

What was measured:
Rattus norvegicus [1] = assay: Antihyperglycemic effect in normal Wistar rat assessed as decrease in plasma glucose level at 15 mg/kg, iv measured after 5 mins of glucose challenge by intravenous glucose challenge test
Rattus norvegicus [2] = assay: Antihyperglycemic effect in STZ- induced diabetic Wistar rat model assessed as reduction in plasma glucose level at 15 mg/kg, iv measured after 30 mins; type: functional; parameters: scale not given: the % may be the effect or the level left
In short: (§1)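 Fasting STZ-diabetic rats (60 mg/kg iv, 2 weeks earlier; glucose ≥20 mmol/L) got a single tail-vein bolus (5.0-20.0 mg/kg in normal saline). Vehicle controls received the same volume. Tail-vein blood was drawn 30 min later under pentobarbital (30.0 mg/kg ip). Plasma glucose was measured by enzymatic kit at 37 °C for 10 min, run in duplicate. n = 8 per group; mean ± SEM.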

Rattus norvegicus [3] = assay: Antihyperglycemic effect in STZ- induced diabetic Wistar rat model assessed as decrease in plasma glucose level at 15 mg/kg, iv tid every 8 hrs for 3 days; type: functional
In short: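 STZ-diabetic rats were dosed at 15.0 mg/kg iv into the tail vein every 8 h (tid) for 3 days. Vehicle-treated diabetic and normal rats served as comparisons. Plasma glucose was measured in fasting animals after the final dose.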

Rattus norvegicus [4] = assay: Antihyperglycemic effect in STZ- induced diabetic Wistar rat model assessed as reduction in plasma glucose level at 20 mg/kg, iv measured after 30 mins; type: functional, organism-based; parameters: dose 20 mg/kg
In short: as §1

[5] = biological target: Solute carrier family 2, facilitated glucose transporter member 4 (Rattus norvegicus) (UniProt P19357); assay: Induction of GLUT4 protein level in STZ- induced diabetic Wistar rat soleus muscle at 15 mg/kg, iv tid every 8 hrs for 3 days by Western blot relative to beta-tubulin expression
Rattus norvegicus [6] = assay: Antihyperglycemic effect in normal Wistar rat assessed as reduction in plasma glucose level at 15 mg/kg, iv measured after 30 mins by intravenous glucose challenge test
Rattus norvegicus [7] = assay: Antihyperglycemic effect in iv dosed STZ- induced diabetic Wistar rat model assessed as reduction in plasma glucose level measured after 30 mins; type: functional, organism-based
In short: as §1

Rattus norvegicus [8] = species on record: Rattus norvegicus; assay: Antihyperglycemic activity against STZ- induced diabetic Wistar rat soleus muscle assessed as 2-[1-14C]-deoxy-D-glucose uptake after 30 mins; type: functional, tissue-based
In short: (§2)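 Soleus muscle strips ([…]) from rats made diabetic with STZ (60 mg/kg iv), used 2 weeks later. Strips were preincubated 30 min in KRBB (37 °C, pH 7.4, 1 mmol/L glucose, 1% fatty acid-free BSA, 5% CO2 in O2), then exposed to test agent 30 min. Next came 2-[1-14C]-deoxy-D-glucose (1 µCi/mL) for 5 min. Strips were dissolved in NaOH and counted by β-counting. Nonspecific uptake was defined with 20 µmol/L cytochalasin B and subtracted. Results are given as % of KRBB-only basal uptake. The 1 nmol/L insulin reference was run the same way.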

[9] = Antihyperglycemic activity against STZ- induced diabetic Wistar rat soleus muscle assessed as 2-[1-14C]-deoxy-D-glucose uptake at 0.01 umol/L after 30 mins relative to control; type: functional
In short: as §2

[10] = Antihyperglycemic activity against STZ- induced diabetic Wistar rat soleus muscle assessed as 2-[1-14C]-deoxy-D-glucose uptake at 100 umol/L after 30 mins relative to control; type: functional
In short: as §2

Rattus norvegicus [11] = assay: Antihyperglycemic effect in normal Wistar rat assessed as decrease in plasma glucose level at 15 mg/kg, iv measured after 15 mins of glucose challenge by intravenous glucose challenge test
Rattus norvegicus [12] = assay: Induction of GLUT4 mRNA level in STZ- induced diabetic Wistar rat soleus muscle at 15 mg/kg, iv tid every 8 hrs for 3 days by Northern blot relative to beta-actin expression; type: functional
In short: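 Rats received 15.0 mg/kg iv tid (every 8 h) for 3 days and were killed fasting. Soleus total RNA (20 µg) was denatured in formaldehyde/formamide at 55 °C and run on a 1.2% agarose/formaldehyde gel. Blots were probed with [α-32P]dCTP-labelled probe at 65 °C for 2 h and washed to 0.1× SSC/0.1% SDS at 40 °C. GLUT4 was normalized to β-actin; n = 4, mean ± SEM.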

Rattus norvegicus [13] = assay: Induction of GLUT4 protein level in STZ- induced diabetic Wistar rat soleus muscle at 15 mg/kg, iv tid every 8 hrs for 3 days by Western blot relative to vehicle treated normal rat; type: functional
In short: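 Same 3-day tid 15.0 mg/kg iv regimen. Soleus homogenate (50 µg protein) was run on 10% SDS-PAGE and transferred to PVDF. Blots were probed overnight at 4 °C with mouse anti-rat GLUT4 (1:1000); β-tubulin (1:500) served as loading control. Detection was by peroxidase secondary and ECL, with densitometry at 45 kDa (GLUT4) and 50 kDa (β-tubulin). n = 4.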

Compound: O=c1c(-c2ccc(O)cc2)coc2c([C@@H]3O[C@H](CO)[C@@H](O)[C@H](O)[C@H]3O)c(O)ccc12 [PUERARIN]
- Activity (Rattus norvegicus [1]): 13.4 mmol/L
- Activity (Rattus norvegicus [2]): 33.5%
- Activity (Rattus norvegicus [3]): 16.5 mmol/L
- Activity (Rattus norvegicus [4]): Active
- Activity [5]: 0.88 a.u.
- Activity (Rattus norvegicus [6]): 3.9 mmol/L
- Activity (Rattus norvegicus [7]): Dose-dependent effect
- Activity (Rattus norvegicus [8]): Dose-dependent effect
- Activity [9]: 108%
- Activity [10]: 145%
- Activity (Rattus norvegicus [11]): Active
- Activity (Rattus norvegicus [12]): 1.01 a.u.
- Activity (Rattus norvegicus [13]): 80%
